Test results as given in ChEMBL document CHEMBL4825730, “Discovery of a First-in-Class Inhibitor of the PRMT5-Substrate Adaptor Interaction” (J Med Chem, 2021).
≈ marks a conversion by molar mass, not a printed value. Calls of active or inactive are those of the source. The rule behind the calls is not given here.

Experiments:
[1] = molecular target: T1, Protein arginine N-methyltransferase 5 (Homo sapiens, UniProt O14744); assay: Covalent inhibition of human PRMT5 assessed as initial binding constant by LC-MS analysis
T1 sequence (O14744 whole entry): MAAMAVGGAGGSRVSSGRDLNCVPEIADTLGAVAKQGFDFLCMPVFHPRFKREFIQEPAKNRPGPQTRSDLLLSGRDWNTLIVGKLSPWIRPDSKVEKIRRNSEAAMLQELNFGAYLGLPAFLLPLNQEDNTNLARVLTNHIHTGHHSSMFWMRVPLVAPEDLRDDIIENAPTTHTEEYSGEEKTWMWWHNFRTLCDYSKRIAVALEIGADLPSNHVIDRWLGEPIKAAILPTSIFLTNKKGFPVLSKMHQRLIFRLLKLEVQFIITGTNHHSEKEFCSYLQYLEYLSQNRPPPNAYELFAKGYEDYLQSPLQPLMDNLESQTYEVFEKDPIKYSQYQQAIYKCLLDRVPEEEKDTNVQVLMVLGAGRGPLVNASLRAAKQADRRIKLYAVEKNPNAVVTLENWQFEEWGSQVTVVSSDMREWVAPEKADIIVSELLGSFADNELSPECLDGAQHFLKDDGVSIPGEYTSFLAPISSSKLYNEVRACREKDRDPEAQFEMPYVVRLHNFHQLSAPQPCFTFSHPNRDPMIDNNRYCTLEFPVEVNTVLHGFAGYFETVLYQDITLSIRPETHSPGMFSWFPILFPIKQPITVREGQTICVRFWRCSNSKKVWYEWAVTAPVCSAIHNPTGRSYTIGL

[2] = molecular target: T1, Protein arginine N-methyltransferase 5; assay: Covalent inhibition of human PRMT5 assessed maximum potential inactivation rate by LC-MS analysis
[3] = Stability in mouse plasma assessed as compound remaining relative to control; format: ADME, cell-free
[4] = molecular target: T1, Protein arginine N-methyltransferase 5; assay: Covalent inhibition of human PRMT5 assessed as Kinact/Ki ratio by LC-MS analysis
[5] = Solubility in PBS buffer; format: physicochemical
[6] = Stability in human plasma assessed as compound remaining relative to control; format: ADME, cell-free
PRMT5/MEP50 complex = PRMT5/MEP50 complex (Homo sapiens, UniProt O14744); assay: Displacement of fluorophore-labeled RIOK1 from human PRMT5/WDR77 hetero octameric complex expressed in Sf9 cells by competition fluorescence polarization (FP) assay
PRMT5/MEP50 complex, sequence (O14744 whole entry): as above
PRMT5/MEP50 complex, sequence (Q9BQA1 whole entry, further chain): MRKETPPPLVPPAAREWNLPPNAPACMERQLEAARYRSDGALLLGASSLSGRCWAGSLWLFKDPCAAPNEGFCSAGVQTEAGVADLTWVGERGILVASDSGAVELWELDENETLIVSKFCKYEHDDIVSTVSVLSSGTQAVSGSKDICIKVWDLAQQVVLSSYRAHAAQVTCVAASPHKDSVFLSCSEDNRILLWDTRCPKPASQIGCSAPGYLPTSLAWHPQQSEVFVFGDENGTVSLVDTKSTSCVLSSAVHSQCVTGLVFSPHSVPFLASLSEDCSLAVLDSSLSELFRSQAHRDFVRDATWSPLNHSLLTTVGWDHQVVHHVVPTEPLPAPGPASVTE

[7] = Disruption of human N-terminal SmBiT peptide-tagged PRMT5/N-terminal LgBiT tagged RIOK1 complex expressed in intact HEK293T cells measured after 40 mins by NanoBiT assay; format: cell-based; conditions: HEK-293T
[8] = molecular target: Methylosome protein WDR77 (Homo sapiens) (UniProt Q9BQA1); assay: Binding affinity to human wild type WDR77 assessed as increase in protein mass by deconvoluted mass spectra analysis
Methylosome protein WDR77 (Homo sapiens), sequence (Q9BQA1 whole entry): as the sequence (Q9BQA1 whole entry, further chain) above
Procedure, shortened: (§1)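 Purified untagged PRMT5:WDR77 (Sf9 co-expressed) exchanged into 10 mM HEPES 7.4, 150 mM NaCl, 1 mM TCEP. Protein diluted to 10 μM; 10 μL protein plus 1 μL compound (0.5 mM stock in DMSO) or DMSO in 90 μL buffer, 4 h at RT. Intact mass by LC-ToF on C4 column at 80 °C, positive ESI, spectra deconvoluted by MaxEnt1.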

[9] = Displacement of fluorophore-labeled RIOK1 from human PRMT5 C278A mutant/WDR77 hetero octameric complex expressed in Sf9 cells by competition fluorescence polarization (FP) assay
Procedure, shortened: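 Competition FP with Sf9-expressed untagged PRMT5:WDR77 (WT or C278A) at 200 nM protomer and 10 nM fluorophore-labeled RIOK1 PBM peptide probe. […] Incubated at RT, read at 40 min, 8-point dose range, triplicate. Normalized to DMSO (100) and unlabeled peptide control at 20 μM (0).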

[10] = test system: Protein arginine N-methyltransferase 5 (Homo sapiens), O14744 [C278A]; assay: Binding affinity to human PRMT5 C278A mutant assessed as increase in protein mass by deconvoluted mass spectra analysis; procedure, shortened: as §1
Protein arginine N-methyltransferase 5 (Homo sapiens), O14744 [C278A], sequence (O14744 whole entry C278A): as the sequence (O14744 whole entry) above, with C278A counted along it

[11] = molecular target: T1, Protein arginine N-methyltransferase 5; assay: Binding affinity to human wild type PRMT5 assessed as increase in protein mass by deconvoluted mass spectra analysis; procedure, shortened: as §1
[12] = molecular target: PRMT5/MEP50 complex (Homo sapiens) (UniProt O14744+Q9BQA1); assay: Displacement of full-length pICIn protein from human PRMT5/WDR77 hetero octameric complex at 2 uM pretreated by SPR competition assay

Stabilty [3] [%] | solubility [5] [µM] | Stabilty [6] [%] | IC50 (PRMT5/MEP50 complex) [µM] | SMILES | further results
92 | 64 (≈ 32.7 µg/mL) | 92 | 0.3 | Cc1ccc(NC(=O)[C@H](C)n2ncc(Cl)c(Cl)c2=O)cc1S(=O)(=O)NCCc1ccccn1 | Ki [1]: 2 µM; Kinact [2]: 1.95 min⁻¹; Ratio [4]: 14600 M⁻¹ s⁻¹
3 | 96 (≈ 47 µg/mL) | 70 | > 200 | Cc1ncc(NC(=O)Cn2ncc(Cl)c(Cl)c2=O)cc1S(=O)(=O)N1CCCN(C)CC1 | –
– | – | – | > 200 | Cc1ccc(NC(=O)Cn2nccc(Cl)c2=O)cc1S(=O)(=O)NCCc1ccccn1 | IC50 [7]: > 100 µM
– | 7.6 (≈ 3.19 µg/mL) | – | – | Cc1cnc(NC(=O)Cn2ncc(Cl)c(Cl)c2=O)cc1S(=O)(=O)N(C)C | –
– | 12 (≈ 6.12 µg/mL) | – | 4.2 | CCc1ccc(NC(=O)Cn2ncc(Cl)c(Cl)c2=O)cc1S(=O)(=O)NCCc1ccccn1 | –
0 | 98 (≈ 47.9 µg/mL) | 84 | 5.4 | Cc1ccc(NC(=O)Cn2ncc(Cl)c(Cl)c2=O)cc1S(=O)(=O)N1CCCN(C)CC1 | –
– | – | – | > 200 | Cc1ccc(NC(=O)C(C)n2ncc(Cl)c(C)c2=O)cc1S(=O)(=O)NCCc1ccccn1 (racemic) | –
– | 14 (≈ 7.15 µg/mL) | – | 6.1 | Cc1cc(C)c(S(=O)(=O)NCCc2ccccn2)cc1NC(=O)Cn1ncc(Cl)c(Cl)c1=O | –
75 | 5 (≈ 2.49 µg/mL) | 96 | 4.5 | Cc1ccc(NC(=O)Cn2ncc(Cl)c(Cl)c2=O)nc1S(=O)(=O)NCCc1ccccn1 | –
– | – | – | 14.1 | Cc1ccc(NC(=O)Cn2ncc(Cl)c(Cl)c2=O)cc1S(=O)(=O)N(C)C | –
– | – | – | 2.2 | Cc1ccc(NC(=O)Cn2ncc(Cl)c(Cl)c2=O)cc1S(=O)(=O)NCCc1ccccn1 | Ki [1]: 8 µM; Activity [8]: inactive; IC50 [9]: > 100 µM; Activity [10]: inactive; Activity [11]: Active; Activity [12]: Active
– | 7.8 (≈ 3.98 µg/mL) | – | 39 | Cc1ccc(NC(=O)Cn2ncc(Cl)c(Cl)c2=O)c(C)c1S(=O)(=O)NCCc1ccccn1 | –
– | 96 (≈ 49.2 µg/mL) | – | 23.3 | COc1ccc(NC(=O)Cn2ncc(Cl)c(Cl)c2=O)cc1S(=O)(=O)NCCc1ccccn1 | –
21 | 88 (≈ 43.7 µg/mL) | 100 | 4.6 | Cc1ccc(NC(=O)Cn2ncc(Cl)c(Cl)c2=O)cc1S(=O)(=O)NCCc1cccnc1 | –
0 | 89 (≈ 42.2 µg/mL) | 72 | 10.1 | Cc1ccc(NC(=O)Cn2ncc(Cl)c(Cl)c2=O)cc1S(=O)(=O)N1CCN(C)CC1 | –
– | – | – | 72.9 | Cc1ccc(NC(=O)Cn2ncc(Cl)cc2=O)cc1S(=O)(=O)NCCc1ccccn1 | Ki [1]: 36 µM
2 | 93 (≈ 46.2 µg/mL) | 92 | 2.5 | Cc1ccc(NC(=O)Cn2ncc(Cl)c(Cl)c2=O)cc1S(=O)(=O)NCCc1ccncc1 | –
– | 3.7 (≈ 1.89 µg/mL) | – | 2.5 | Cc1cc(NC(=O)Cn2ncc(Cl)c(Cl)c2=O)cc(S(=O)(=O)NCCc2ccccn2)c1C | –
– | 7 (≈ 3.38 µg/mL) | – | – | Nc1nc2cc(CC[C@H]3C[C@@H](n4ccc5c(N)ncnc54)[C@H](O)[C@@H]3O)ccc2cc1Br [ONAMETOSTAT] | –
97 | 70 (≈ 35.7 µg/mL) | 95 | 55.4 | Cc1ccc(NC(=O)[C@@H](C)n2ncc(Cl)c(Cl)c2=O)cc1S(=O)(=O)NCCc1ccccn1 | Ki [1]: 78 µM; Kinact [2]: 1.05 min⁻¹; Ratio [4]: 226 M⁻¹ s⁻¹
– | – | – | 35.6 | Cc1ccc(NC(=O)Cn2ncc(F)cc2=O)cc1S(=O)(=O)NCCc1ccccn1 | Ki [1]: 58 µM
86 | 86 (≈ 43.9 µg/mL) | 89 | > 200 | Cc1ccc(N(C)C(=O)Cn2ncc(Cl)c(Cl)c2=O)cc1S(=O)(=O)NCCc1ccccn1 | –
– | – | – | 72.1 | Cc1ccc(NC(=O)Cn2ncc(F)c(C)c2=O)cc1S(=O)(=O)NCCc1ccccn1 | –
– | 0.8 (≈ 0.367 µg/mL) | – | 12.7 | Cc1ccc(NC(=O)Cn2ncc(Cl)c(Cl)c2=O)cc1S(=O)(=O)N1CCCCC1 | –
– | – | – | 0.37 | Cc1ccc(NC(=O)Cn2ncc(F)c(Cl)c2=O)cc1S(=O)(=O)NCCc1ccccn1 | –
– | 101 (≈ 38.7 µg/mL) | – | – | O=C(NC[C@H](O)CN1CCc2ccccc2C1)c1cc(NC2COC2)ncn1 | –
– | 98 (≈ 40.4 µg/mL) | – | > 200 | CN(C)S(=O)(=O)N1CCCC(NC(=O)Cn2ncc(Cl)c(Cl)c2=O)C1 (stereo not given) | –
– | 114 (≈ 55.9 µg/mL) | – | > 200 | Cc1ccc(N(C)C(=O)[C@H](C)n2ncc(Cl)cc2=O)cc1S(=O)(=O)NCCc1ccccn1 | –
– | 19 (≈ 9.16 µg/mL) | – | 19.2 | O=C(Cn1ncc(Cl)c(Cl)c1=O)Nc1cccc(S(=O)(=O)NCCc2ccccn2)c1 | –
